Reference: article PMC10765384 (Bioorganic chemistry, 2023)
Where two headings read alike, the source gives them in different places.

How the values were obtained:
[1] = Cytotoxicity, CellTiter 96 assay in CEM cells; assay type: cell-based, human; conditions: human, T lymphoblast (CEM) cells
How it was run: (§1)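 Colorimetric non-radioactive cell proliferation read-out (CellTiter 96). CC50 is the test compound concentration that inhibited cell growth by 50%.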

[2] = Cytotoxicity, CellTiter 96 assay in PBM cells; assay type: cell-based, human; conditions: human, peripheral blood mononuclear (PBM) cells
How it was run: as §1

[3] = Cytotoxicity, CellTiter 96 assay in HepG2 cells; assay type: cell-based, human; conditions: human, hepatocellular carcinoma (HepG2) cells
How it was run: as §1

[4] = test system: HBV DNA replication in HepAD38 cells; test: Anti-HBV activity, 7-day assay in HepAD38 cells; assay type: cell-based, hepatitis B virus; conditions: for fold increase of anti-HBV potency compared to GLP-26: HepAD38 EC50 relative to reference GLP-26; for EC50: read-out: Anti-HBV activity EC50; for EC90: read-out: Anti-HBV activity EC90
[5] = Cytotoxicity, CellTiter 96 assay in Vero cells; assay type: cell-based, African green monkey; conditions: African green monkey, kidney (Vero) cells
How it was run: as §1

CYP 2B6 = target: T1, CYP 2B6 (Homo sapiens, UniProt P20813); test: CYP inhibition in human liver microsomes; assay type: in vitro ADME
T1 sequence (P20813 1-491): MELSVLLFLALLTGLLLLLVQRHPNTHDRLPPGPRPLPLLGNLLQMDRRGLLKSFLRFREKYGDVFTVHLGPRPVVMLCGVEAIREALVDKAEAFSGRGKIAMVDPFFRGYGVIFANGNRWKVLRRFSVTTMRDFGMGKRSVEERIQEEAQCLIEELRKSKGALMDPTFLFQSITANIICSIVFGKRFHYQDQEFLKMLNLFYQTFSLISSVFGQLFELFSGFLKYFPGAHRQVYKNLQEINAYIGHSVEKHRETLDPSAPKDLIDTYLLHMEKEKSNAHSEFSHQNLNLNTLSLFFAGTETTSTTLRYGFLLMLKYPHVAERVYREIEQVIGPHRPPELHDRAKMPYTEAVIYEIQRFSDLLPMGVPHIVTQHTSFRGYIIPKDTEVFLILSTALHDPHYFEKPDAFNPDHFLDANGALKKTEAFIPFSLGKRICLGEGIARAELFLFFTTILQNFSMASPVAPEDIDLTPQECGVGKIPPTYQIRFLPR

[6] = Liver microsome stability, mouse; assay type: in vitro ADME
How it was run: (§2)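 Test compound (1 μM), alone or with ritonavir at 0.3, 1 or 3 μM, was incubated with 1 mg/mL mouse or human liver microsomes in 100 mM potassium phosphate pH 7.4 with 5 mM MgCl2. NADPH (final 1 mM) started the reaction at 37°C. Aliquots at 0–90 min were quenched in ice-cold methanol, centrifuged, diluted 1:1 with water, and analysed by LC-MS/MS. Propranolol was the positive control.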

CYP 2C19 = CYP 2C19 (Homo sapiens, UniProt P33261); test: CYP inhibition in human liver microsomes; assay type: in vitro ADME
CYP 2C9 = CYP 2C9 (Homo sapiens, UniProt P11712); test: CYP inhibition in human liver microsomes; assay type: in vitro ADME
[7] = Liver microsome stability, human; assay type: in vitro ADME
How it was run: as §2

CYP 1A2 = target: T2, CYP 1A2 (Homo sapiens, UniProt P05177); test: CYP inhibition in human liver microsomes; assay type: in vitro ADME
T2 sequence (P05177 1-516): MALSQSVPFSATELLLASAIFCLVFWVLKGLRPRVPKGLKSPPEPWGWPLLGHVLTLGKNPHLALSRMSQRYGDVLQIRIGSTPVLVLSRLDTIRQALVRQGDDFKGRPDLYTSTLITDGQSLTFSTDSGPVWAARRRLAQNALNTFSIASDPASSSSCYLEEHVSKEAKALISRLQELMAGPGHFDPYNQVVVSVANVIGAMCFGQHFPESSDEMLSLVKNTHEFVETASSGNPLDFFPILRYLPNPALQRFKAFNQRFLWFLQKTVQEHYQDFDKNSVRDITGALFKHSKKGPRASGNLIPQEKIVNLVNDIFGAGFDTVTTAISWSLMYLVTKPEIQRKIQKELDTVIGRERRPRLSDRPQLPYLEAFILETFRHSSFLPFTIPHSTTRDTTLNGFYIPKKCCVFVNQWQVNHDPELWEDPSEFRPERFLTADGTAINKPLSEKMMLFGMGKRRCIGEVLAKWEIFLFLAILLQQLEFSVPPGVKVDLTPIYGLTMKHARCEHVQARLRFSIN
How it was run: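 Known CYP450 probe substrates were incubated with human liver microsomes (0.05–0.2 mg/mL), 1 mM NADPH, 100 mM potassium phosphate pH 7.4 and 3 mM MgCl2 at 37°C, with or without 10 μM test compound, in duplicate. Reactions were quenched with a solution containing internal standards. Each substrate's signature metabolite was quantified by LC/MS/MS.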

CYP 2C8 = target: T3, CYP 2C8 (Homo sapiens, UniProt P10632); test: CYP inhibition in human liver microsomes; assay type: in vitro ADME
T3 sequence (P10632 1-490): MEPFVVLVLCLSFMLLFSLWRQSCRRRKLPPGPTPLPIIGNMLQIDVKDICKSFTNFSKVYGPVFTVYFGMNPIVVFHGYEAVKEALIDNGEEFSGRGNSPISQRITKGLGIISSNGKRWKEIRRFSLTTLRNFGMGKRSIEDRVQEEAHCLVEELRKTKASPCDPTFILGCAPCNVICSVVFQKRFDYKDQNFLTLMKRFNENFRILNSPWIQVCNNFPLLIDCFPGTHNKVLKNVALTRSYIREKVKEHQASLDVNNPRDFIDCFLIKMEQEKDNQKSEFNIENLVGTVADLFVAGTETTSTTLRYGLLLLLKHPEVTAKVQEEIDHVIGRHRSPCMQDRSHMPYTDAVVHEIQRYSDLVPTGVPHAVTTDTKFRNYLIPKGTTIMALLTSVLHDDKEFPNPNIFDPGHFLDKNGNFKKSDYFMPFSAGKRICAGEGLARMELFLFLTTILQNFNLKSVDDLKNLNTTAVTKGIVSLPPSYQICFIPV

CYP 2D6 = CYP 2D6 (Homo sapiens, UniProt P10635); test: CYP inhibition in human liver microsomes; assay type: in vitro ADME
CYP 3A4 = CYP 3A4 (Homo sapiens, UniProt P08684); test: CYP inhibition in human liver microsomes; assay type: in vitro ADME; conditions: for CYP Inhibition (% at 10 μM) 3A4-M: midazolam substrate; for CYP Inhibition (% at 10 μM) 3A4-T: testosterone substrate
[8] = Cell permeability across Caco-2 cell monolayer; assay type: in vitro ADME; conditions: human
How it was run: (§3)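 Bidirectional transport of 2 μM test compound across Caco-2 monolayers at pH 7.4, in duplicate, with final DMSO below 1%. Plates were held 2 hr at 37°C, 5% CO2, saturated humidity, without shaking. Starting, donor and receiver solutions were analysed by LC/MS/MS. Lucifer yellow rejection after transport checked monolayer integrity.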

[9] = test system: human T lymphoblast (CEM) cells; test: Cytotoxicity, CellTiter 96 assay in CEM cells; assay type: cell-based; conditions: read-out: Cytotoxicity CC50 CEM; CEM cells
How it was run: as §1

Formation of glutathione = assay type: in vitro ADME; conditions: human liver microsomes 1 mg/mL, 1 mM GSH, 60 min, 37°C
hERG = hERG (Homo sapiens, UniProt Q12809); test: hERG inhibition, automated patch clamp in CHO cells; assay type: cell-based; conditions: room temperature
How it was run: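 Test article was applied at concentrations up to 10 μM, with n ≥ 3 per compound.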

[10] = test system: human peripheral blood mononuclear (PBM) cells; test: Cytotoxicity, CellTiter 96 assay in PBM cells; assay type: cell-based; conditions: read-out: Cytotoxicity CC50 PBM; PBM cells
How it was run: as §1

HBV = conditions: humanized mouse model, in combination with entecavir; ref [7],[8]; cited from earlier work
[11] = test system: human hepatocellular carcinoma (HepG2) cells; test: Cytotoxicity, CellTiter 96 assay in HepG2 cells; assay type: cell-based; conditions: read-out: Cytotoxicity CC50 HepG2; HepG2 cells
How it was run: as §1

[12] = test system: African green monkey kidney (Vero) cells; test: Cytotoxicity, CellTiter 96 assay in Vero cells; assay type: cell-based; conditions: read-out: Cytotoxicity CC50 Vero; Vero cells
How it was run: as §1

Caco-2 cell monolayer = test: Cell permeability across Caco-2 cell monolayer; assay type: in vitro ADME
How it was run: as §3

[13] = Hepatitis B virus, HePAD38, 168 h
[14] = HepAD38 cells, 7-day assay, HBV DNA

Chain of CYP 3A4 (P08684 whole entry): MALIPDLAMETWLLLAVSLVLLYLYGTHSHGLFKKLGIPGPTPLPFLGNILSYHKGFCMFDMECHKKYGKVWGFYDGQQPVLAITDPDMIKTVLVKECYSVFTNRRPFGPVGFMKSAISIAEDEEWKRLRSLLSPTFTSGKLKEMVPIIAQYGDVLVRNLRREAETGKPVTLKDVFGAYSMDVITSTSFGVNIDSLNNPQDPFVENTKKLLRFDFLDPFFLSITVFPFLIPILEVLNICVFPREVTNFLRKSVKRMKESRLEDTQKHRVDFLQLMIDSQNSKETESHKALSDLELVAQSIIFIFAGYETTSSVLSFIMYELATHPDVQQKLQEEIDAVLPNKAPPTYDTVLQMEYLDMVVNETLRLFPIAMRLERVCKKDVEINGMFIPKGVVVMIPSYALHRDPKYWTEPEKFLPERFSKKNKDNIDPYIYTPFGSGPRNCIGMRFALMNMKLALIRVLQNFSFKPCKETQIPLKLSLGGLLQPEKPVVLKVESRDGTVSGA
Chain of CYP 2D6 (P10635 whole entry): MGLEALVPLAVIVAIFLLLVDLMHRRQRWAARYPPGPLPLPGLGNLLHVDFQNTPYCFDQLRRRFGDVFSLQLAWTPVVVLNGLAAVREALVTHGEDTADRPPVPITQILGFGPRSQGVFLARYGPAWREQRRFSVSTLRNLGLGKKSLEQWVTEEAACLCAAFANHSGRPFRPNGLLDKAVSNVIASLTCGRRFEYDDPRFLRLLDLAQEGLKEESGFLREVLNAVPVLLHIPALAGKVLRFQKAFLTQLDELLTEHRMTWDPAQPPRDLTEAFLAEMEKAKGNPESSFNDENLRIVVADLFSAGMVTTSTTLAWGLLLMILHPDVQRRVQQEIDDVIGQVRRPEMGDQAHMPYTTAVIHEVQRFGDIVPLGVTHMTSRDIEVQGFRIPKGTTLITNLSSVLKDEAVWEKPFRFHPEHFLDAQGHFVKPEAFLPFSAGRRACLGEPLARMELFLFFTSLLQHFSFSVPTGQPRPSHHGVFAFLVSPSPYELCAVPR
Chain of CYP 2C9 (P11712 whole entry): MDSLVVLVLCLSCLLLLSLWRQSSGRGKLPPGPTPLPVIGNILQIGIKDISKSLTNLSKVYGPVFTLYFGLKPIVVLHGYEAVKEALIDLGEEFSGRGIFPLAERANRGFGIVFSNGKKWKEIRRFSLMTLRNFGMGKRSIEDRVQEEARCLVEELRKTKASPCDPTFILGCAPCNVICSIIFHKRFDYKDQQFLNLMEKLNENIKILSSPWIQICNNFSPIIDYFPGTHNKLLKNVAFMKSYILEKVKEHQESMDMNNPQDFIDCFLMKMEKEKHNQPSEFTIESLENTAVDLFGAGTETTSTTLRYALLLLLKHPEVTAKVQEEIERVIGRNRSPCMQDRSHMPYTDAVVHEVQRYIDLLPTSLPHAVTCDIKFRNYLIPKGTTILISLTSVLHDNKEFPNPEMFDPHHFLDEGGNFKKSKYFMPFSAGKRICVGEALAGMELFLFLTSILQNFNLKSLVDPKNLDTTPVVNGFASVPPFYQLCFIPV
Chain of CYP 2C19 (P33261 whole entry): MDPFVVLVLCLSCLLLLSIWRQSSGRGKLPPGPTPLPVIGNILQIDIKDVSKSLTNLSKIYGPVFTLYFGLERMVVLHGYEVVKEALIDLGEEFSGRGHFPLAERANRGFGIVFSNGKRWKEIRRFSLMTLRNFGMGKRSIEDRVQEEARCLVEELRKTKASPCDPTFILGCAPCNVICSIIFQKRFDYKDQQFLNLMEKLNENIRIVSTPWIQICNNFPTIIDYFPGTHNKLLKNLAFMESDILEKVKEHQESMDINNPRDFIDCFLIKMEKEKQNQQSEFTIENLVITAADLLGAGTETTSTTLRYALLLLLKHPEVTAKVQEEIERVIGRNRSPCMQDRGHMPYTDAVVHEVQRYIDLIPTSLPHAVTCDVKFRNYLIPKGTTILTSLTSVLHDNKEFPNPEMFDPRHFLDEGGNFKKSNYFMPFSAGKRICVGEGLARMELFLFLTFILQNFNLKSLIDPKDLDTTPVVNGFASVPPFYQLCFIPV
Chain of hERG (Q12809 whole entry): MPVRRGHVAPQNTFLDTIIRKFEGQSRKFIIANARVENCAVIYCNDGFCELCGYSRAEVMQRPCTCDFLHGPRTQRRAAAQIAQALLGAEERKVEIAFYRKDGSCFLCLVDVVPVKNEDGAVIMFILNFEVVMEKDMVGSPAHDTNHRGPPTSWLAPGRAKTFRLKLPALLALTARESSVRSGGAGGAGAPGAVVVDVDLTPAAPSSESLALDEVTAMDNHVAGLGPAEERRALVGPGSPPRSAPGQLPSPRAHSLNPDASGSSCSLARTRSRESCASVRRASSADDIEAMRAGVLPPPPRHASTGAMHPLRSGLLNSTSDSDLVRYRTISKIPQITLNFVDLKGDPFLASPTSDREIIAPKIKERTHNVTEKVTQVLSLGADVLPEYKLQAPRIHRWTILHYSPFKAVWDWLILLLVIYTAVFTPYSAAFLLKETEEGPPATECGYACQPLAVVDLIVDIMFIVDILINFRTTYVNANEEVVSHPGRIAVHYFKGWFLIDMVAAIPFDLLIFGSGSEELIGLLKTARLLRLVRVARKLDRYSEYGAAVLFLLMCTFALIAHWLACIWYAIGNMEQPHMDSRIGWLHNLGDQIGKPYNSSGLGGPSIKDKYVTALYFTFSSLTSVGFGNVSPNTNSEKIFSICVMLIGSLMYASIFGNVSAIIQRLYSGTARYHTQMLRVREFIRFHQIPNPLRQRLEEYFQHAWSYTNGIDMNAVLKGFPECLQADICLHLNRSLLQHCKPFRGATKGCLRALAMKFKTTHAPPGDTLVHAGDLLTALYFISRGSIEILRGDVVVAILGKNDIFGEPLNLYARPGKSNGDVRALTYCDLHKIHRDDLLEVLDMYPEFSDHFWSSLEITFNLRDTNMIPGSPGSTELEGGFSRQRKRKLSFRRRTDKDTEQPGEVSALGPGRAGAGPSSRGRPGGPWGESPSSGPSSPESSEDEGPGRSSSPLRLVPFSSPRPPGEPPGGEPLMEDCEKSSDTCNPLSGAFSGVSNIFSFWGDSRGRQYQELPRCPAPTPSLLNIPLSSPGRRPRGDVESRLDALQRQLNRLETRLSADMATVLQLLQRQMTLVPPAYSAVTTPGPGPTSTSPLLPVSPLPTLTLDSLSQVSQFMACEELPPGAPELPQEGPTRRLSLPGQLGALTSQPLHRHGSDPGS

SMILES | CC50 [1] | CC50 [2] | CC50 [3] | fold increase of anti-HBV potency compared to GLP-26 [4] | EC50 [4, 13] | EC90 [4, 13] | CC50 [5] | CYP Inhibition (% at 10 μM) 2B6 (CYP 2B6) | CYP Inhibition (% at 10 μM) 2C19 (CYP 2C19) | CYP Inhibition (% at 10 μM) 2C9 (CYP 2C9) | CYP Inhibition (% at 10 μM) 1A2 (CYP 1A2) | CYP Inhibition (% at 10 μM) 2C8 (CYP 2C8) | CYP Inhibition (% at 10 μM) 2D6 (CYP 2D6) | CYP Inhibition (% at 10 μM) 3A4-M (CYP 3A4) | CYP Inhibition (% at 10 μM) 3A4-T (CYP 3A4) | also measured
C#CC1(NC(=O)C(=O)c2c(C)c(C(=O)Nc3ccc(F)c(F)c3)n(C)c2C)CCC1 [Compound 9e, N-(3,4-Difluorophenyl)-4-(2-(1-ethynylcyclobutylamino)-2-oxoacetyl)-1,3,5-trimethyl-1H-pyrrole-2-carboxamide] | > 100 µM | > 100 µM | 98 µM | 5–30 fold | 0.3 ± 0.4 nM | 0.0019 ± 0.0015 µM | > 100 µM | – | – | – | – | – | – | – | – | –
C#CC1(NC(=O)C(=O)c2c(C)c(C(=O)Nc3ccc(F)c(F)c3)n(C)c2C)CCCCC1 [Compound 9f, N-(3,4-Difluorophenyl)-4-(2-(1-ethynylcyclohexylamino)-2-oxoacetyl)-1,3,5-trimethyl-1H-pyrrole-2-carboxamide] | 15 µM | 23 ± 13 µM | 42 ± 23 µM | only a moderate improvement | 3.5 ± 4.8 nM | 0.0074 ± 0.0093 µM | 43 µM | – | – | – | – | – | – | – | – | –
C#CCn1c(C)c(C(=O)C(=O)NC(C)(C)C#C)c(C)c1C(=O)Nc1ccc(F)c(F)c1 [Compound 10a, N-(3,4-Difluorophenyl)-3,5-dimethyl-4-(2-((2-methylbut-3-yn-2-yl)amino)-2-oxoacetyl)-1-(prop-2-yn-1-yl)-1H-pyrrole-2-carboxamide] | > 100 µM | > 100 µM | > 100 µM | – | 0.02 ± 0.03 nM | 0.0016 ± 0.0008 µM | > 100 µM | 5% | 34% | 40% | 9% | 95% | 8% | 40% | 40% | fold improvement of half-life on co-incubation with ritonavir ([6]; mouse liver microsomes, ritonavir at ratios up to 1/3): 45 fold; half-life at 1 μM ([6]; mouse, mouse liver microsomes, pH 7.4): 2.4 min; fold improvement of half-life on co-incubation with ritonavir ([7]; human liver microsomes, ritonavir at ratios up to 1/3): two-fold; half-life at 1 μM ([7]; human, human liver microsomes, pH 7.4): 9 min; Papp A→B at 2 h, 2 μM ([8]; Caco-2, pH 7.4): 33.5 ×10⁻⁶ cm/s; Papp B→A at 2 h, 2 μM ([8]; Caco-2, pH 7.4): 10.9 ×10⁻⁶ cm/s; recovery at 2 h, 2 μM ([8]; Caco-2, pH 7.4, Mean Recovery % A-B, Caco-2, A-B): 100%; recovery at 2 h, 2 μM ([8]; Caco-2, pH 7.4, Mean Recovery % B-A, Caco-2, B-A): 74.6%
C#CCn1c(C)c(C(=O)C(=O)NC(C#C)(CC)CC)c(C)c1C(=O)Nc1ccc(F)c(F)c1 [Compound 10b, N-(3,4-difluorophenyl)-4-(2-((3-ethylpent-1-yn-3-yl)amino)-2-oxoacetyl)-3,5-dimethyl-1-(prop-2-yn-1-yl)-1H-pyrrole-2-carboxamide] | 76 ± 17 µM | 53 ± 41 µM | 72 ± 39 µM | – | 7.9 ± 1.6 nM | 0.06 ± 0.041 µM | > 100 µM | – | – | – | – | – | – | – | – | –
C#CCNC(=O)C(=O)c1c(C)c(C(=O)Nc2ccc(F)c(F)c2)n(C)c1C [GLP-26, reference compound] | – | – | – | – | – | – | – | −1.6% | 15.9% | 11.7% | −9.6% | 54% | 9.5% | −7.2% | 8.3% | Liver microsome stability t1/2 Mouse ([6]; mouse liver microsomes 1 mg/mL, compound alone): 41 min; CC50 [9]: > 100 µM; GSH % Reactive metabolites at 25 μM (Formation of glutathione): 0.8%; hERG % Inhibition at 10 μM (hERG): 46.6%; CC50 [10]: > 100 µM; antiviral response (HBV): sustained antiviral response up to 12 weeks post treatment; Liver microsome stability t1/2 Human ([7]; human liver microsomes 1 mg/mL, compound alone): >60 min; CC50 [11]: > 100 µM; EC50 [4, 14]: 4.6 ± 2 nM; EC90 [4, 14]: 0.0168 ± 0.0071 µM; CC50 [12]: 46 ± 30 µM; Permeability A-B (Caco-2 cell monolayer; Caco-2, 2 μM, pH 7.4, 2 hr, A-B): 23.5 10^−6 cm/s; Permeability B-A (Caco-2 cell monolayer; Caco-2, 2 μM, pH 7.4, 2 hr, B-A): 22.8 10^−6 cm/s; Mean Recovery % A-B (Caco-2 cell monolayer; Caco-2, A-B): 86.3%; Mean Recovery % B-A (Caco-2 cell monolayer; Caco-2, B-A): 98.7%
